Measured values published in ChEMBL document CHEMBL1146742, “A-420983: a potent, orally active inhibitor of lck with efficacy in a model of transplant rejection” (Bioorg Med Chem Lett, 2004).
pIC50: −log10 of the molar value.

Tests used:
[1] = Half life was determined in dog after 1 mg/kg (i.v.) and 5 mg/kg (p.o.) administration; assay type: ADME, organism-based, Canis lupus familiaris; details: in vivo
Summary of the method: (§1)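 Pharmacokinetics were measured in mouse (5 mg/kg iv, 6 mg/kg po) and dog (1 mg/kg iv, 5 mg/kg po). Reported parameters were Cmax (ng/mL), Tmax (h), Vd (L/kg), plasma clearance (L/h/kg), elimination half-life (h) and oral bioavailability F (%).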

[2] = Time to reach maximum plasma concentration was determined in mouse after 5 mg/kg (i.v.) and 6 mg/kg (p.o.) administration; assay type: ADME, organism-based; details: po; summary of the method: as §1
[3] = Volume of distribution was determined in dog after 1 mg/kg (i.v.) and 5 mg/kg (p.o.) administration; assay type: ADME, organism-based, Canis lupus familiaris; details: in vivo, iv; summary of the method: as §1
[4] = Bioavailability was determined in dog after 1 mg/kg (i.v.) and 5 mg/kg (p.o.) administration; assay type: ADME, organism-based, Canis lupus familiaris; details: in vivo, po; summary of the method: as §1
[5] = Maximum plasma concentration of compound was determined in mouse after 5 mg/kg (i.v.) and 6 mg/kg (p.o.) administration; assay type: ADME, organism-based; details: po; summary of the method: as §1
[6] = Plasma clearance was determined in mouse after 5 mg/kg (i.v.) and 6 mg/kg (p.o.) administration; assay type: ADME, organism-based; details: iv, read-out: Clp (converted); summary of the method: as §1
[7] = Time to reach maximum plasma concentration was determined in dog after 1 mg/kg (i.v.) and 5 mg/kg (p.o.) administration; assay type: ADME, organism-based, Canis lupus familiaris; details: po; summary of the method: as §1
[8] = Bioavailability was determined in mouse after 5 mg/kg (i.v.) and 6 mg/kg (p.o.) administration; assay type: ADME, organism-based; details: in vivo, po; summary of the method: as §1
[9] = Plasma clearance was determined in dog after 1 mg/kg (i.v.) and 5 mg/kg (p.o.) administration; assay type: ADME, organism-based, Canis lupus familiaris; details: iv; summary of the method: as §1
[10] = Half life was determined in mouse after 5 mg/kg (i.v.) and 6 mg/kg (p.o.) administration; assay type: ADME, organism-based; details: in vivo; summary of the method: as §1
[11] = Maximum plasma concentration of compound was determined in dog after 1 mg/kg (i.v.) and 5 mg/kg (p.o.) administration; assay type: ADME, organism-based, Canis lupus familiaris; details: po; summary of the method: as §1
[12] = target: T1, Interleukin-2 (Mus musculus) (UniProt P04351); experiment: Percent inhibition of interleukin-2 production by compound was measured after 8 hours of oral administration in mice; assay type: functional, organism-based; details: concentration not given here
T1 sequence (whole entry): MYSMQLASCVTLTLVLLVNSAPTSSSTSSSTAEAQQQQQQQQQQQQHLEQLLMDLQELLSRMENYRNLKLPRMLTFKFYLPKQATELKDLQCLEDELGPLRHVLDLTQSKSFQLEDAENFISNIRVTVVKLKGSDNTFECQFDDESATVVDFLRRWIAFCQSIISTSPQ

[13] = target: T1, Interleukin-2 (Mus musculus); experiment: Effective concentration to suppress interleukin-2 production was measured after 2.5 hours of oral administration in mice; assay type: functional, organism-based
[14] = target: T1, Interleukin-2 (Mus musculus); experiment: Percent inhibition of interleukin-2 production by compound was measured after 18 hours of oral administration in mice; assay type: functional, organism-based; details: concentration not given here
[15] = target: Vascular endothelial growth factor receptor 2 (Homo sapiens, UniProt P35968); experiment: Inhibition of vascular endothelial growth factor receptor 2 activity with 1 mM ATP and biotinylated lck peptide
Homo sapiens = organism: Homo sapiens; experiment: Inhibition of anti-CD3 mAb induced inter leukein-2 production in human whole blood was evaluated; assay type: functional, organism-based
[16] = Volume of distribution was determined in mouse after 5 mg/kg (i.v.) and 6 mg/kg (p.o.) administration; assay type: ADME, organism-based; details: in vivo, iv; summary of the method: as §1

Chain of Vascular endothelial growth factor receptor 2 (P35968 whole entry): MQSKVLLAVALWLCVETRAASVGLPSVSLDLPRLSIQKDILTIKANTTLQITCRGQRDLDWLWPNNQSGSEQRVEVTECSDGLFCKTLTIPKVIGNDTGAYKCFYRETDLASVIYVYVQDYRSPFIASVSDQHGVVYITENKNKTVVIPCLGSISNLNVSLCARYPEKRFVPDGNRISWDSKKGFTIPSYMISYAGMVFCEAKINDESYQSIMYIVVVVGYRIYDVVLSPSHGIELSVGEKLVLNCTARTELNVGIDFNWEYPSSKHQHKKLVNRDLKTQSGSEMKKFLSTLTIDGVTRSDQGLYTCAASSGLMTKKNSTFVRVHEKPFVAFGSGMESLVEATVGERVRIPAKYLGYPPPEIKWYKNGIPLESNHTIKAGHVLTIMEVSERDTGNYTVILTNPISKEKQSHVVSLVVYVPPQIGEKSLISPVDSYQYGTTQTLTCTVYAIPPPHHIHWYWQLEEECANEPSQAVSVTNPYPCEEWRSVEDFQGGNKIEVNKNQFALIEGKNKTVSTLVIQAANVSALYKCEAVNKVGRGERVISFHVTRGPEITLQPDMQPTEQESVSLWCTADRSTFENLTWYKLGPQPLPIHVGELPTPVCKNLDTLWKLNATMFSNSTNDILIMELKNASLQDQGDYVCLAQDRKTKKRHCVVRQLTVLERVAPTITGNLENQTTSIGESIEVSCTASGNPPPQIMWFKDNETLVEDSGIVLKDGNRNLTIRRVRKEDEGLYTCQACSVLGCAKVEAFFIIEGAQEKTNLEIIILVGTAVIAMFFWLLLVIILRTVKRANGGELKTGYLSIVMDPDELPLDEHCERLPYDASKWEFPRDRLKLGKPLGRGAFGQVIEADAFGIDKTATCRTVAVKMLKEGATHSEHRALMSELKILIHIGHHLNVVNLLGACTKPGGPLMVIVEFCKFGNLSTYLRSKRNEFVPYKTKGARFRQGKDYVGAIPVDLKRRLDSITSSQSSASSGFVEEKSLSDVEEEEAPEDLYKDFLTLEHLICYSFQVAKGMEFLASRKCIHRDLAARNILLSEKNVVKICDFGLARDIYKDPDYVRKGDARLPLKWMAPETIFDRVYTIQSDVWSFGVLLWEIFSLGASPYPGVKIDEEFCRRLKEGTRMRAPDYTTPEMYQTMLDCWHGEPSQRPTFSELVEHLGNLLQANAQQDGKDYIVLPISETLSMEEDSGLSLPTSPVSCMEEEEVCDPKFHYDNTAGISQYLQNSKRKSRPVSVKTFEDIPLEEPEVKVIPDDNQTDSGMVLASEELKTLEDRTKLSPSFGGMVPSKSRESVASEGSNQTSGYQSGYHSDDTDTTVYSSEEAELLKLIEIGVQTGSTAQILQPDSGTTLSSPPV

Row | Compound | half-life [1] | Tmax [2] | Vd [3] | bioavailability [4] | Cmax [5] | clearance [6] | Tmax [7] | bioavailability [8] | clearance [9] | half-life [10] | Cmax [11] | inhibition [12] | ED50 [13] | ED90 [13] | inhibition [14] | pIC50 [15] | pIC50 (Homo sapiens) | Vd [16]
1 | COc1cc(-c2nn([C@H]3CC[C@H](N4CCN(C)CC4)CC3)c3ncnc(N)c23)ccc1NC(=O)c1cc2ccccc2n1C | 45 h | 8 h | 25 L/kg | 32% | 51 ng/mL | 28.3 mL/min/kg | 24 h | 30% | 11.7 mL/min/kg | 10 h | 74 ng/mL | > 90% | 1.5 mg/kg | 6 mg/kg | > 90% | < 4.30 | 8.10 | 25 L/kg
2 | COc1cc(-c2nn([C@H]3CC[C@H](N4CCN(C)CC4)CC3)c3ncnc(N)c23)ccc1NCc1ccco1 | – | – | – | – | – | – | – | – | – | – | – | – | – | – | – | – | 8.00 | –
3 | COc1cc(-c2nn([C@H]3CC[C@H](N4CCN(C)CC4)CC3)c3ncnc(N)c23)ccc1NC(=O)OCc1ccccc1 | – | – | – | – | – | – | – | – | – | – | – | 51% | 3 mg/kg | 14 mg/kg | 14% | – | – | –
4 | COc1cc(-c2nn([C@H]3CC[C@H](N4CCN(C)CC4)CC3)c3ncnc(N)c23)ccc1NC(=O)c1cc2ccccc2o1 | – | – | – | – | – | – | – | – | – | – | – | 48% | 8.5 mg/kg | 12.5 mg/kg | < 10% | – | 8.15 | –
5 | COc1cc(-c2nn([C@H]3CC[C@H](N4CCN(C)CC4)CC3)c3ncnc(N)c23)ccc1NC(=O)c1cc2ccccc2[nH]1 | – | – | – | – | – | – | – | – | – | – | – | 79% | 7 mg/kg | 12.5 mg/kg | 33% | – | 8.22 | –
